Measured values: ChEMBL document CHEMBL1926649, “New cholesterol esterase inhibitors based on rhodanine and thiazolidinedione scaffolds” (Bioorg Med Chem, 2011)

Experiments:
Acetylcholinesterase = Acetylcholinesterase (Electrophorus electricus, UniProt O42275); experiment: Inhibition of Electrophorus electricus acetylcholinesterase preincubated for 15 mins by spectrophotometry
[1] = Inhibition of pig pancreatic cholesterol esterase preincubated for 5 mins by spectrophotometry; set-up: species or system Sus scrofa
In short: (§1)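 Porcine CEase in 100 mM sodium phosphate, 100 mM NaCl, pH 7.0, with 6 mM taurocholate (final), 3% acetonitrile, 3% DMSO. Inhibitor pre-mixed with 200 µM pNPB for 5 min at 25 °C. Reaction started with enzyme (10 ng/mL final), A405 followed for 6 min. Rates taken from linear steady-state turnover. Duplicates at five inhibitor concentrations. Residual activity at infinite [I] and IC50 come from non-linear regression of rate versus [I].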

Sus scrofa [2] = species on record: Sus scrofa; experiment: Inhibition of pig pancreatic cholesterol esterase assessed as residual enzyme activity at infinite compound concentration preincubated for 5 mins by spectrophotometry; in short: as §1
[3] = Selectivity ratio of IC50 for Electrophorus electricus acetylcholinesterase to IC50 for pig cholesterol esterase
In short: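 IC50 ratio taken between two assays. AChE: E. electricus enzyme, 15 min preincubation, ATCh 500 µM with DTNB, read at 412 nm, pH 7.3. Porcine CEase: 10 ng/mL, 5 min preincubation of inhibitor with substrate, pNPB 200 µM with taurocholate 6 mM, read at 405 nm, pH 7.0.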

Sus scrofa [4] = species on record: Sus scrofa; experiment: Ratio of binding affinity to free pig pancreatic cholesterol esterase to binding affinity to substrate-bound pig pancreatic cholesterol esterase
In short: (§2)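 Porcine CEase, pNPB hydrolysis read at 405 nm, 25 °C, pH 7.0 phosphate/NaCl buffer with 6 mM taurocholate. Quadruplicates covered five inhibitor levels (2–10 µM) crossed with five substrate levels (100–300 µM), after a 5 min preincubation. The uninhibited rate at 200 µM substrate was set to 100%. Ki, α and β come from replots of specific velocity using σ/[1+σ], with σ = [S]/Km and a separately determined Km.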

[5] = Mixed inhibition of pig pancreatic cholesterol esterase preincubated for 5 mins by specific velocity plot analysis; set-up: species or system Sus scrofa; in short: as §2

Acetylcholinesterase, sequence (O42275 whole entry): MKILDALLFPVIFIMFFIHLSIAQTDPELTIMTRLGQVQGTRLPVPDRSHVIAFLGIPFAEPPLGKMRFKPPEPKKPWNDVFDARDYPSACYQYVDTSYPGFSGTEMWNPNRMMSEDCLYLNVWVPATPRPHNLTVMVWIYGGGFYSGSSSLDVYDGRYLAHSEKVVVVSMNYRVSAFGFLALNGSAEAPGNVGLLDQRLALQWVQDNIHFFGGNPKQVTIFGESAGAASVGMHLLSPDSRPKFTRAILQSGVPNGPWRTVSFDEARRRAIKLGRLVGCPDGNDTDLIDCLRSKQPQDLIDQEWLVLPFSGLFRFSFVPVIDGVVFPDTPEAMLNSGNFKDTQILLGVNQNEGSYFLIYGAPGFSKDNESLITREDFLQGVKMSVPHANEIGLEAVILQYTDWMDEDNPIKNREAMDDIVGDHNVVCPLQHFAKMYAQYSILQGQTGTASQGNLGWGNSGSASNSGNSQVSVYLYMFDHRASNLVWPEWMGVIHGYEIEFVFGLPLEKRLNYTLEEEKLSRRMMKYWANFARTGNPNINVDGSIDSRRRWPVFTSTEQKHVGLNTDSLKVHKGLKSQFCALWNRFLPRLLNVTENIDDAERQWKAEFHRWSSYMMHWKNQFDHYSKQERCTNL

Structure (SMILES) | IC50 (Acetylcholinesterase) [µM] | IC50 [1] [µM] | Activity (Sus scrofa [2]) [%] | Ratio IC50 [3] | Ratio (Sus scrofa [4]) | Ki [5] [µM]
O=C1NC(=O)/C(=C/c2ccc(C(=O)O)cc2)S1 | > 100 | > 100 |  |  |  | 
O=C1NC(=O)/C(=C/c2ccccc2)S1 | > 100 | > 100 |  |  |  | 
CCCc1ccccc1NC(=O)[C@H](COC(C)(C)C)NC(=O)c1ccc(/C=C2\SC(=S)NC2=O)cc1 | 21.6 | 6.07 |  |  |  | 
CCCc1ccccc1NC(=O)[C@H](CO)NC(=O)c1ccc(/C=C2\SC(=O)NC2=O)cc1 | > 100 | 5.7 | 12 | > 15 |  | 
CCCc1ccccc1NC(=O)[C@H](C)NC(=O)c1ccc(/C=C2\SC(=S)NC2=O)cc1 | > 100 | 50 |  |  |  | 
CCCc1ccccc1NC(=O)[C@H](CO)NC(=O)c1ccc(/C=C2\SC(=S)NC2=O)cc1 | > 100 | 31 |  |  |  | 
CCCc1ccccc1NC(=O)[C@H](COC(C)(C)C)NC(=O)c1ccc(/C=C2\SC(=O)NC2=O)cc1 | 66 | 85 |  |  |  | 
CCCc1ccccc1NC(=O)[C@H](Cc1ccccc1)NC(=O)c1ccc(/C=C2\SC(=O)NC2=O)cc1 | 14 | 40 |  |  |  | 
O=C1NC(=S)S/C1=C\c1ccc(C(=O)O)cc1 | > 100 | > 100 |  |  |  | 
CCCc1ccccc1NC(=O)[C@H](C)NC(=O)c1ccc(/C=C2\SC(=O)NC2=O)cc1 | > 100 | 54 |  |  |  | 
CCCc1ccccc1OCC(O)COc1ccc(/C=C2\SC(=O)NC2=O)cc1 (racemic) | > 100 | 5.89 | 17 | > 15 |  | 
CCCc1ccccc1OCC(O)COc1ccc(/C=C2\SC(=S)NC2=O)cc1 (racemic) | 5.14 | 1.76 | 18 |  | 5.5 | 1.22
CCCc1ccccc1NC(=O)[C@H](Cc1ccc(O)cc1)NC(=O)c1ccc(/C=C2\SC(=S)NC2=O)cc1 | 57 | 14.5 |  |  |  | 
CCCc1ccccc1NC(=O)[C@H](Cc1ccccc1)NC(=O)c1ccc(/C=C2\SC(=S)NC2=O)cc1 | 43 | 40 |  |  |  | 
CCCc1ccccc1NC(=O)[C@H](COCc1ccccc1)NC(=O)c1ccc(/C=C2\SC(=S)NC2=O)cc1 | 25 | 1.44 | 25 | 17 |  | 
